Measurements reported in ChEMBL document CHEMBL1121993, “A specific inhibitor of IgE-antibody formation: n-pentyl beta-D-fructopyranoside” (1982).

How the values were obtained:
Assay type in all cases: functional
Mus musculus [1] = species: Mus musculus; test: Evaluated for effect against passive cutaneous anaphylaxis in female BALB/c mice immunized with 10 ug of DNP-As and 2 mg of Al(OH3) after day 21; PCA (log2)
How it was run: (§1)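 Female BALB/c mice received 10 μg DNP-As and 2 mg Al(OH)3 on day 0, then 100 (mg/kg)/day po in 2% NaHCO3 for 5 days after immunization. Sera were taken on days 10, 21 and 30 and pooled from five mice. PCA was done in normal male Wistar rats: serum id in duplicate, then 1 mg DNP-As with 5 mg Evans blue iv; titer is the greatest dilution with a reaction >5 mm.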

Mus musculus [2] = species: Mus musculus; test: Evaluated for effect against passive hemagglutinination in female BALB/c mice immunized with 10 ug of DNP-As and 2 mg of Al(OH3) after day 30; PHA(log2)
How it was run: (§2)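 Female BALB/c mice were given 10 μg DNP-As and 2 mg Al(OH)3 on day 0, then 100 (mg/kg)/day po in 2% NaHCO3 for 5 days after immunization. Pooled sera from five mice (days 10, 21, 30) were serially diluted and mixed with sheep red cells coupled to DNP-As via glutaraldehyde, then held 2 h at 37 °C. Titer is the greatest dilution with complete agglutination, expressed as n of 2^n.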

Mus musculus [3] = species: Mus musculus; test: Evaluated for effect against passive cutaneous anaphylaxis in female BALB/c mice immunized with 10 ug of DNP-As and 2 mg of Al(OH3) after day 10; PCA (log2); how it was run: as §1
Rattus norvegicus [4] = species: Rattus norvegicus; test: Evaluated for effect against passive cutaneous anaphylaxis in rats immunized with DNP-As and B. pertussis; PCA (log2)
How it was run: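 Rats were immunized with 1 mg DNP-As and 10^10 B. pertussis on day 0 and boosted with 0.5 mg DNP-As on day 5. Drug was given at 100 (mg/kg)/day ip for 5 days from day 0, and serum was taken on day 8. PCA was read in male Wistar rats after id serum, with iv DNP-As and Evans blue. Titer is the greatest dilution with a spot >5 mm; means ± SE of eight rats.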

Rattus norvegicus [5] = species: Rattus norvegicus; test: Evaluated for effect against passive hemagglutinination in rats immunized with DNP-As and B. pertussis; PHA(log2)
How it was run: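 Rats were immunized day 0 with 1 mg DNP-As plus 10¹⁰ killed B. pertussis, boosted day 5 with 0.5 mg DNP-As alone, and titers read on day 8. Dosing was 100 (mg/kg)/day ip for 5 days from day 0. Serum dilutions were incubated with DNP-As-coupled sheep erythrocytes for 2 h at 37 °C; complete agglutination endpoint as 2^n; means ± SE, eight rats.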

Mus musculus [6] = species: Mus musculus; test: Evaluated for effect against passive cutaneous anaphylaxis in female BALB/c mice immunized with 10 ug of DNP-As and 2 mg of Al(OH3) after day 30; PCA (log2); how it was run: as §1
Mus musculus [7] = species: Mus musculus; test: Evaluated for effect against passive hemagglutinination in female BALB/c mice immunized with 10 ug of DNP-As and 2 mg of Al(OH3) after day 10; PHA(log2); how it was run: as §2
Mus musculus [8] = species: Mus musculus; test: Evaluated for effect against passive hemagglutinination in female BALB/c mice immunized with 10 ug of DNP-As and 2 mg of Al(OH3) after day 21; PHA(log2); how it was run: as §2
Mus musculus [9] = species: Mus musculus; test: Evaluated for effect against passive cutaneous anaphylaxis (PCA) in female BALB/c mice immunized with 10 ug of DNP-As and 2 mg of Al(OH3) after day 30; PCA (log2); how it was run: as §1
Mus musculus [10] = species: Mus musculus; test: Evaluated for effect against passive cutaneous anaphylaxis (PCA) in female BALB/c mice immunized with 10 ug of DNP-As and 2 mg of Al(OH3) after day 21; PCA (log2); how it was run: as §1
Rattus norvegicus [11] = species: Rattus norvegicus; test: Evaluated for effect against passive hemagglutinination in female wistar rats; PHA(log2)
How it was run: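 Female Wistar rats were immunized with 1 mg DNP-As plus 10¹⁰ killed B. pertussis on day 0, boosted on day 5 with 0.5 mg DNP-As, and sera taken on day 8. Compound in 2% NaHCO₃ was given at 100 (mg/kg)/day po for 5 days from day 0. Hemagglutination used DNP-As-coupled sheep RBC, 2 h at 37 °C; titer is the highest complete-agglutination dilution (log2); mean ± SE, eight rats.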

Mus musculus [12] = species: Mus musculus; test: Evaluated for effect against passive hemagglutinination (PHA) in female BALB/c mice immunized with 10 ug of DNP-As and 2 mg of Al(OH3) after day 10; PHA(log2); how it was run: as §2
Mus musculus [13] = species: Mus musculus; test: Evaluated for effect against passive hemagglutinination (PHA) in female BALB/c mice immunized with 10 ug of DNP-As and 2 mg of Al(OH3) after day 30; PHA(log2); how it was run: as §2
Rattus norvegicus [14] = species: Rattus norvegicus; test: Evaluated for effect against passive cutaneous anaphylaxis in female wistar rats; PCA (log2)
How it was run: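 Female Wistar rats (190–210 g) were immunized with 1 mg DNP-As plus 10^10 killed B. pertussis on day 0 and boosted with 0.5 mg DNP-As on day 5; serum was taken on day 8. Drug was given at 100 (mg/kg)/day po in 2% NaHCO3 for 5 days from day 0. Serum was then tested by PCA in normal male rats (Evans blue readout, >5 mm cutoff). Values are means ± SE, n=8.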

Mus musculus [15] = species: Mus musculus; test: Evaluated for effect against passive cutaneous anaphylaxis (PCA) in female BALB/c mice immunized with 10 ug of DNP-As and 2 mg of Al(OH3) after day 10; PCA (log2); how it was run: as §1
Mus musculus [16] = species: Mus musculus; test: Evaluated for effect against passive hemagglutinination (PHA) in female BALB/c mice immunized with 10 ug of DNP-As and 2 mg of Al(OH3) after day 21; PHA(log2); how it was run: as §2

## OC[C@@]1(OCc2ccccc2)OC[C@@H](O)[C@H](O)[C@@H]1O
Mus musculus [1]
  PCA: 9
Mus musculus [2]
  PHA: 6
Mus musculus [3]
  PCA: 8.6
Rattus norvegicus [4]
  PCA: 7
Rattus norvegicus [5]
  PHA: 9
Mus musculus [6]
  PCA: 8.4
Mus musculus [7]
  PHA: 6
Mus musculus [8]
  PHA: 5

## CCO[C@]1(CO)OC[C@@H](O)[C@H](O)[C@@H]1O
Mus musculus [9]
  PCA: 7.8
Mus musculus [10]
  PCA: 8.3
Rattus norvegicus [11]
  PHA: 8.5
Mus musculus [12]
  PHA: 5
Mus musculus [13]
  PHA: 6
Rattus norvegicus [14]
  PCA: 6.7
Rattus norvegicus [4]
  PCA: 7.1
Mus musculus [15]
  PCA: 7.9
Rattus norvegicus [5]
  PHA: 7.9
Mus musculus [16]
  PHA: 5

## CCO[C@@]1(CO)O[C@H](CO)[C@@H](O)[C@@H]1O
Rattus norvegicus [4]
  PCA: 6.5

## CCCCO[C@@]1(CO)O[C@H](CO)[C@@H](O)[C@@H]1O
Rattus norvegicus [4]
  PCA: 6.7

## CCCO[C@@]1(CO)O[C@H](CO)[C@@H](O)[C@@H]1O
Rattus norvegicus [4]
  PCA: 7.3

## CCO[C@]1(CO)O[C@H](CO)[C@@H](O)[C@@H]1O
Rattus norvegicus [4]
  PCA: 6.1

## O=P1(N(CCCl)CCCl)NCCCO1 (centres undefined) [CYCLOPHOSPHAMIDE ANHYDROUS]
Rattus norvegicus [4]
  PCA: <2
Rattus norvegicus [5]
  PHA: 1.3
